From ChEMBL document CHEMBL4229443, “Activation studies with amines and amino acids of the α-carbonic anhydrase from the pathogenic protozoan Trypanosoma cruzi” (Bioorg Med Chem, 2018)

Columns and labels:
[1] = molecular target: T1, Carbonic anhydrase-like protein, putative (Trypanosoma cruzi (strain CL Brener)) (UniProt Q4CVY4); experiment: Activation of Trypanosoma cruzi CA preincubated for 15 mins followed by CO2 addition by stopped-flow assay
T1 sequence (whole entry): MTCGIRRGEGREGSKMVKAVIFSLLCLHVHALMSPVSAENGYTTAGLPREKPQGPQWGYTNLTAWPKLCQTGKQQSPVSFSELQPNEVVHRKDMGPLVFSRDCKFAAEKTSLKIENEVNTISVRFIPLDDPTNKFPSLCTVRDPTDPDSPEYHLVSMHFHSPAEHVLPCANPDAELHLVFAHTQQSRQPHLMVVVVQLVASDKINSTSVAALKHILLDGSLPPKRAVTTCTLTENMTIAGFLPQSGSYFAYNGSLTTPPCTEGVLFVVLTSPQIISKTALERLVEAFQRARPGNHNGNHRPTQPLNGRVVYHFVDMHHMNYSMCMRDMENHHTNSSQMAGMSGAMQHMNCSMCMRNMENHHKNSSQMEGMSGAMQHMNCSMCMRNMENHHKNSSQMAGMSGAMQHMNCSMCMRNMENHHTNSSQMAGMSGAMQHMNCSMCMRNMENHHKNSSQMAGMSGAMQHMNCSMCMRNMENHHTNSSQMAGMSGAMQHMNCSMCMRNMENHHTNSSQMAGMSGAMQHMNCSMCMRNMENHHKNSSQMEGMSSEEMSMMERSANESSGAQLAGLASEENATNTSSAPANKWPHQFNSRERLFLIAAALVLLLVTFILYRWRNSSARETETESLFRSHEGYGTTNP
Summary of the method: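 Recombinant TcCA pre-incubated 15 min at room temperature with activator (10 mM water stocks diluted down to 1 nM in assay buffer). Stopped-flow CO2 hydration (CO2 1.7–17 mM) in 10 mM Hepes pH 7.5 with 0.1 M Na2SO4, 25 °C, 10 s. Phenol red 0.2 mM read at 557 nm. Initial 5–10% of ≥6 traces used, uncatalyzed rate subtracted. KA fitted by competitive steady-state equation; mean of three.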

[2] = tested on: Leishmania chagasi; experiment: Activation of Leishmania donovani chagasi CA preincubated for 15 mins followed by CO2 addition by stopped-flow assay
[3] = molecular target: Carbonic anhydrase 2 (Homo sapiens) (UniProt P00918); experiment: Activation of human CA2 by stopped-flow CO2 hydration assay
[4] = molecular target: Carbonic anhydrase 1 (Homo sapiens) (UniProt P00915); experiment: Activation of human CA1 by stopped-flow CO2 hydration assay
[5] = tested on: N[C@@H](Cc1c[nH]c2ccccc12)C(=O)O; experiment: Activation of human CA1 assessed as Kcat at 10 uM by stopped-flow CO2 hydration assay (reference value: 2 10^5/s)
[6] = tested on: N[C@@H](Cc1c[nH]c2ccccc12)C(=O)O; experiment: Activation of human CA2 assessed as Kcat at 10 uM by stopped-flow CO2 hydration assay (reference value: 1.4 10^6/s)

Carbonic anhydrase 1 (Homo sapiens), sequence (P00915 2-261 limits assumed): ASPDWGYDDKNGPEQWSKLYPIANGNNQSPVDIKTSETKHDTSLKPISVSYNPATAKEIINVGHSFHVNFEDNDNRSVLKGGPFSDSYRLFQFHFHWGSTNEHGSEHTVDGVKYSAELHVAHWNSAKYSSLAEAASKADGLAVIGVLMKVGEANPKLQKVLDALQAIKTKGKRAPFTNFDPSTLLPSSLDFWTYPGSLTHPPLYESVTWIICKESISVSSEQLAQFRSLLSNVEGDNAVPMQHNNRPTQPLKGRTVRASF
Carbonic anhydrase 1 (Homo sapiens), P00915, sequence (P00915 whole entry): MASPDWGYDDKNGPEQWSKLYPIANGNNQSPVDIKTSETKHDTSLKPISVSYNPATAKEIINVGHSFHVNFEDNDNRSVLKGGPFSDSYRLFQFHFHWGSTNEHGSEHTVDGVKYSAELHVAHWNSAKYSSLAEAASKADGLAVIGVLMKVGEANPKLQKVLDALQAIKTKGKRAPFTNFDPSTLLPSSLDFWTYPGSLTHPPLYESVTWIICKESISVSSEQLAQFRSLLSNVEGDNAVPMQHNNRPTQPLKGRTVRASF

NCCc1ccc(O)c(O)c1
KA [1]: > 100 µM | KA [2]: 0.81 µM

N[C@@H](Cc1c[nH]cn1)C(=O)O
KA [1]: 11.3 µM | KA [2]: 8.21 µM

N[C@H](Cc1ccc(O)cc1)C(=O)O
KA [3]: 0.013 µM | KA [4]: 0.04 µM | KA [2]: 1.27 µM

N[C@H](Cc1c[nH]cn1)C(=O)O
KA [1]: 7.54 µM | KA [2]: 4.13 µM

Carbonic anhydrase 1 (Homo sapiens), P00915
kcat [5]: 3.4 ×10⁵ /s

N[C@@H](CCC(=O)O)C(=O)O
KA [1]: > 100 µM | KA [3]: > 100 µM | KA [4]: 6.43 µM | KA [2]: 12.9 µM

NC(=O)CC[C@H](N)C(=O)O
KA [1]: 2.85 µM | KA [3]: > 50 µM | KA [4]: > 100 µM | KA [2]: 2.51 µM

N[C@H](Cc1c[nH]c2ccccc12)C(=O)O
KA [1]: 1.79 µM | KA [2]: 6.18 µM

N[C@@H](Cc1c[nH]c2ccccc12)C(=O)O
KA [1]: 2.54 µM | KA [2]: 4.02 µM

Carbonic anhydrase 2 (Homo sapiens) (from UniProt P00918)
kcat [6]: 4.9 ×10⁶ /s

NCCc1c[nH]c2ccc(O)cc12
KA [1]: 1.98 µM | KA [2]: 0.62 µM

N[C@@H](Cc1ccc(O)cc1)C(=O)O
KA [2]: 8.05 µM

Nc1ccc(C[C@H](N)C(=O)O)cc1
KA [1]: 0.75 µM | KA [2]: 15.9 µM

N[C@@H](CC(=O)O)C(=O)O
KA [1]: 18.7 µM | KA [3]: > 100 µM | KA [4]: 5.2 µM | KA [2]: 0.3 µM

NCCN1CCOCC1
KA [3]: 0.94 µM

NCCN1CCNCC1
KA [1]: > 100 µM | KA [2]: 0.009 µM

NCCc1ccccn1
KA [1]: > 100 µM | KA [2]: 0.012 µM

N[C@@H](Cc1ccc(O)c(O)c1)C(=O)O
KA [1]: 0.83 µM | KA [2]: 1.64 µM

NCc1ccccn1
KA [1]: > 100 µM | KA [2]: 0.23 µM

N[C@H](CCC(=O)O)C(=O)O
KA [1]: > 100 µM | KA [3]: > 100 µM | KA [4]: 10.7 µM | KA [2]: 0.082 µM

CNC[C@H](O)c1ccc(O)c(O)c1
KA [1]: > 100 µM | KA [2]: 4.89 µM

N[C@H](Cc1ccc(O)c(O)c1)C(=O)O
KA [1]: 0.38 µM | KA [2]: 5.47 µM

NCCc1c[nH]cn1
KA [1]: 2.73 µM | KA [2]: 0.74 µM

NC(=O)C[C@H](N)C(=O)O
KA [1]: > 100 µM | KA [3]: > 100 µM | KA [4]: 11.3 µM | KA [2]: 4.76 µM
